Test results taken from publication PMC9122039 (Chembiochem : a European journal of chemical biology, 2022).
Where a SMILES comes first, the peptide text is derived from it. The star is where a group is joined. Cbz = O=C(OCc1ccccc1)*

Experiments:
Assay type in all cases: cell-based
[1] = system: proteasome (β2 and β5 subunits) in HEK-293T cells; conditions: then 3 at 500 nM 1 h; for increase of proteasome labeling over DMSO treated samples: modulator 25 μM 1 h; for change of proteasome activity: modulator 5 μM 1 h; for effect of inhibitor on labeling by 3: inhibitor at two concentrations 1 h
Procedure, shortened: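 HEK-293T cells pre-treated 1 h with the test compound (stimulators and inhibitors, each at two concentrations) or DMSO. BODIPY-epoxomicin probe then added at 500 nM for 1 h (2 h total). Proteasome bound by the probe is resolved by SDS-PAGE and in-gel fluorescence is scanned. β2 and β5 band signals are quantified and normalised to DMSO; error bars are standard deviation.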

[2] = system: proteasome in HEK-293T cells; assay: Flow cytometry with probe 3; conditions: modulator 1 h, then 3 for 1 h, rinsed with PBS
Procedure, shortened: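 HEK-293T cells get the test compound (stimulator or inhibitor) for 1 h. The BODIPY-epoxomicin probe is then added and incubated another hour. Cells are pelleted and rinsed with PBS to remove unreacted probe. Probe fluorescence is measured by flow cytometry against DMSO-treated samples.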

[3] = system: proteasome in HEK-293T cells; assay: Confocal microscopy with probe 3; conditions: modulator 25 μM 1 h, then 3 at 500 nM 1 h, PBS wash
Procedure, shortened: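 HEK-293T cells on poly-D-lysine-coated glass coverslip chambers; test compound (proteasome stimulator or inhibitor) at 25 μM for 1 h, then BODIPY-epoxomicin probe at 500 nM for another hour. PBS wash removes extracellular or unbound probe. Controls: DMSO plus probe (basal activity) and DMSO without probe. Imaged by confocal in bright field and BodipyFL green channel, with overlay.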

Compound	increase of proteasome labeling over DMSO treated samples [1]	change of proteasome activity [1]	change of fluorescent signal of 3 over DMSO treated samples (flow cytometry) [2]	change of intracellular fluorescent signal of 3 (confocal microscopy) [3]	effect of inhibitor on labeling by 3 [1]
CCCCC/C=C\C/C=C\C/C=C\C/C=C\CCCC(=O)Nc1ccc(O)cc1 [AM-404]	at least 40%	–	–	–	–
CN1CCN(CCCN2c3ccccc3Sc3ccc(C(F)(F)F)cc32)CC1 [TFP, trifluoperazine]	at least 40%	significant increase in activity	increase	–	–
Clc1ccc(COC(Cn2ccnc2)c2ccc(Cl)cc2Cl)c(Cl)c1 (stereo not drawn) [MO, Miconazole]	at least 40%	significant increase in activity	increase	remarkable increase in fluorescent signal	–
CC(C)C[C@@H](C=O)NC(=O)[C@H](CC(C)C)NC(=O)[C@H](CC(C)C)NC(=O)OCc1ccccc1 [MG-132] (Cbz-Leu-Leu-Leu-aldehyde)	–	–	decrease	significantly decreased the signal	prevented the binding of (3)
epoxomicin	–	–	–	–	prevented the binding of (3)
